Assay results reported in ChEMBL document CHEMBL1157752, “Lessons learned from herbal medicinal products: the example of St. John's Wort (perpendicular)” (J Nat Prod, 2010).
Values belong to the molecule of their own block, whether it stands above or below them.

Key:
Cytochrome P450 3A4 = Cytochrome P450 3A4 (Homo sapiens, UniProt P08684)
[1] = molecular target: Delta-type opioid receptor (Homo sapiens, UniProt P41143); experiment: Binding affinity to delta opioid receptor
Rattus norvegicus [2] = experiment: Antidepressant activity in rat assessed as immobility time at 0.6 mg/kg, po by forced swimming test (reference value: 150.3 +/- 11.1 sec); type: functional
Rattus norvegicus [3] = experiment: Antidepressant activity in rat assessed as immobility time at 1.3 mg/kg, po by forced swimming test (reference value: 150.3 +/- 11.1 sec); type: functional
Outline: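 Rats received single compounds by mouth in a Porsolt forced swimming test. The read-out was immobility time in seconds, compared with a saline control, with imipramine 20 mg/kg po as the reference antidepressant. Values are mean ± SEM, n = 10 per group.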

Rattus norvegicus [4] = experiment: Reduction in corticotropin-releasing hormone mRNA expression in rat hyphalamic paraventricular nucleus at 0.2 mg/kg, po, qd for 8 weeks; type: functional; design: scale not given: the % may be the effect or the level left
D(3) dopamine receptor = D(3) dopamine receptor (Homo sapiens, UniProt P35462); experiment: Binding affinity to dopamine D3 receptor
Sequence of D(3) dopamine receptor (P35462 whole entry): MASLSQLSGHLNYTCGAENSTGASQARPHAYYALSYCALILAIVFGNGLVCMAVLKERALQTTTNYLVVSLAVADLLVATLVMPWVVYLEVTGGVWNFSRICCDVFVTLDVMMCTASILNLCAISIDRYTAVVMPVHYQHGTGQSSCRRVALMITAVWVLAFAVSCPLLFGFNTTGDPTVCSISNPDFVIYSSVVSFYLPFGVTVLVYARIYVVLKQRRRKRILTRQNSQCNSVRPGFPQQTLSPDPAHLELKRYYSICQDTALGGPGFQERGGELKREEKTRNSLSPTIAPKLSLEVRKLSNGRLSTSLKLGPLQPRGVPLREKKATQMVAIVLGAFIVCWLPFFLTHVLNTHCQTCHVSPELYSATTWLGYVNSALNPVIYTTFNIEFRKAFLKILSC

[5] = Permeability across basolateral to apical side in human Caco-2 cells; type: ADME, cell-based; settings: read-out: permeability
Outline: (§1)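 Caco-2 colon adenocarcinoma cells were grown as monolayers in Transwell chambers, and compound was dosed to the apical or the basolateral side. Transport was measured apical to basolateral (absorption) and basolateral to apical (efflux). The result is given as apparent permeability in cm/s.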

Rattus norvegicus [6] = experiment: Antidepressant activity in rat assessed as immobility time at 0.08 mg/kg, po by forced swimming test (reference value: 158.7 +/- 8.9 sec); type: functional
Outline: (§2)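 Rat forced swimming test (Porsolt): test substances given orally, and immobility time in seconds is recorded as mean ± SEM. Imipramine serves as the reference antidepressant.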

[7] = Plasma concentration in po dosed rat after 270 mins; type: ADME, organism-based
Outline: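 Rats were fed the pure compound orally, and plasma concentration was followed over time, including the 270 min point. AUC was expressed relative to the compound given alone, set at 100%.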

[8] = molecular target: T1, Corticotropin-releasing factor receptor 1 (Homo sapiens, UniProt P34998); experiment: Inhibition of recombinant CRF1 receptor expressed in CHO cells assessed as inhibition of CRF-induced cAMP formation; type: functional, cell-based
T1 sequence (P34998 whole entry): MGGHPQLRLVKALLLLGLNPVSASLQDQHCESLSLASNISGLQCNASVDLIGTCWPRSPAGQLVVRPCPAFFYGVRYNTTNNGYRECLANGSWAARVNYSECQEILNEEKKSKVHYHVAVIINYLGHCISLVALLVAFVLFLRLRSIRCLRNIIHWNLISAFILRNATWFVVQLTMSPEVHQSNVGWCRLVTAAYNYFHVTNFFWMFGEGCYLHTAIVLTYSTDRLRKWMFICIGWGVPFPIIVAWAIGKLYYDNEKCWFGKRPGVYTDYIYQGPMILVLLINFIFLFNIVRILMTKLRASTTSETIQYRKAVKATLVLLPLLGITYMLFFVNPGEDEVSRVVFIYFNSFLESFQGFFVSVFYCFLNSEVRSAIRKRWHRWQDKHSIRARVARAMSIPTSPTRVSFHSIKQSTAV

[9] = Permeability across apical to basolateral side in human Caco-2 cells; type: ADME, cell-based; settings: read-out: permeability
Outline: as §1

Rattus norvegicus [10] = experiment: Antidepressant activity in rat assessed as immobility time at […], po by forced swimming test (reference value: 158.7 +/- 8.9 sec); type: functional
[11] = molecular target: T1, Corticotropin-releasing factor receptor 1; experiment: Inhibition of CRF1 receptor
Rattus norvegicus [12] = experiment: Reduction in %5HT1A receptor mRNA expression in rat hippocampus at 0.2 mg/kg, po, qd for 8 weeks; type: functional; design: scale not given: the % may be the effect or the level left
Rattus norvegicus [13] = experiment: Antidepressant activity in rat assessed as immobility time at 0.5 mg/kg, po by forced swimming test (reference value: 158.7 +/- 8.9 sec); type: functional
Outline: as §2

Rattus norvegicus [14] = experiment: Antidepressant activity in rat assessed as immobility time at 7.6 mg/kg, po by forced swimming test (reference value: 169.6 +/- 19 sec); type: functional
Outline: as §2

Rattus norvegicus [15] = experiment: Antidepressant activity in rat assessed as immobility time at 5.2 mg/kg, po by forced swimming test (reference value: 169.6 +/- 19 sec); type: functional
Outline: as §2

Rattus norvegicus [16] = experiment: Antidepressant activity in rat assessed as immobility time at 0.6 mg/kg, po by forced swimming test (reference value: 169.6 +/- 19 sec); type: functional
Outline: as §2

Rattus norvegicus [17] = experiment: Antidepressant activity in rat assessed as immobility time at 2.6 mg/kg, po by forced swimming test (reference value: 169.6 +/- 19 sec); type: functional
Outline: as §2

Rattus norvegicus [18] = experiment: Antidepressant activity in rat assessed as immobility time at 1.3 mg/kg, po by forced swimming test (reference value: 169.6 +/- 19 sec); type: functional
Outline: as §2

Rattus norvegicus [19] = experiment: Antidepressant activity in rat assessed as immobility time at 20 mg/kg, po by forced swimming test (reference value: 150.3 +/- 11.1 sec); type: functional
Outline: as §2

Rattus norvegicus [20] = experiment: Antidepressant activity in rat assessed as immobility time at 20 mg/kg, po by forced swimming test (reference value: 169.6 +/- 19 sec); type: functional
Outline: as §2

Rattus norvegicus [21] = experiment: Antidepressant activity in rat assessed as immobility time at 20 mg/kg, po by forced swimming test (reference value: 138.6 +/- 12 sec); type: functional
Rattus norvegicus [22] = experiment: Antidepressant activity in rat assessed as immobility time at 20 mg/kg, po by forced swimming test (reference value: 158.7 +/- 8.9 sec); type: functional
Outline: as §2

[23] = molecular target: T2, Alpha-2C adrenergic receptor (Homo sapiens, UniProt P18825); experiment: Binding affinity to adrenergic alpha2c receptor
T2 sequence (P18825 whole entry): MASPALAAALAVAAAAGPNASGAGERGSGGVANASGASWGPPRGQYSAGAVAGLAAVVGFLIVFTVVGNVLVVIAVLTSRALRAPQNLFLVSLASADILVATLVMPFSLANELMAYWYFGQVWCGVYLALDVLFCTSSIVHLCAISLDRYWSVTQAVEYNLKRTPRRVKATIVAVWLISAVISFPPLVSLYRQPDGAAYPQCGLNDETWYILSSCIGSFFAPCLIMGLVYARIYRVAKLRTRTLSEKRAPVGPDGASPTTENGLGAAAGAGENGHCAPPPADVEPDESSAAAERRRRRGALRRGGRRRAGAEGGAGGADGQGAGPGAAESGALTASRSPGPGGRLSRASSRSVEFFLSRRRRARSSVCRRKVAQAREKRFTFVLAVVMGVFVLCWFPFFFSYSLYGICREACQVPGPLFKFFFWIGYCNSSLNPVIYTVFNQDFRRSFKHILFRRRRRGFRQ

D(4) dopamine receptor = molecular target: T3, D(4) dopamine receptor (Homo sapiens, UniProt P21917); experiment: Binding affinity to dopamine D4 receptor
T3 sequence (P21917 whole entry): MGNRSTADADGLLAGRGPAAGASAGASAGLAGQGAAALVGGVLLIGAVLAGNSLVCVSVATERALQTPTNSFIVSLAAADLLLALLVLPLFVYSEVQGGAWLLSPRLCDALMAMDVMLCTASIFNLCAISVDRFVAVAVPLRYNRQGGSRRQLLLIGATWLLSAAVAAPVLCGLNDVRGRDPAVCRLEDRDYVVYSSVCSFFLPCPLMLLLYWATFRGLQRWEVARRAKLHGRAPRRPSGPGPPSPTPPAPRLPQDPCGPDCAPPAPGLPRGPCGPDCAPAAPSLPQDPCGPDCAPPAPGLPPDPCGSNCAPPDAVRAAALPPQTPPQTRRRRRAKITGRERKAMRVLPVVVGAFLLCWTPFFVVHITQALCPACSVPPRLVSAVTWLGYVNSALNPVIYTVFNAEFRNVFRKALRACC

Sequence of Cytochrome P450 3A4 (P08684 whole entry): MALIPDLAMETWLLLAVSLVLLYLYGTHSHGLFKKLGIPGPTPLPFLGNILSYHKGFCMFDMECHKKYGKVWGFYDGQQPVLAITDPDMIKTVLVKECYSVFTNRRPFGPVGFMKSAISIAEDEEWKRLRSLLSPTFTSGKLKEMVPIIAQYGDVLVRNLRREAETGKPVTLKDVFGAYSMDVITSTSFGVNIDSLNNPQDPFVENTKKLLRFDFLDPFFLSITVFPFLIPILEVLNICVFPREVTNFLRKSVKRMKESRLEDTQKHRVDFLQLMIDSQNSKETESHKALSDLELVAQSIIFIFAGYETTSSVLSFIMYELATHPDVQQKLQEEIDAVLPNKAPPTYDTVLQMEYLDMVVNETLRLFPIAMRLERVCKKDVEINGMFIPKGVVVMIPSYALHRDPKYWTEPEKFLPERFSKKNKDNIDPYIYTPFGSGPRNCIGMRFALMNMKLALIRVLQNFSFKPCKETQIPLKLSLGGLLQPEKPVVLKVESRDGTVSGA
Sequence of Delta-type opioid receptor (P41143 whole entry): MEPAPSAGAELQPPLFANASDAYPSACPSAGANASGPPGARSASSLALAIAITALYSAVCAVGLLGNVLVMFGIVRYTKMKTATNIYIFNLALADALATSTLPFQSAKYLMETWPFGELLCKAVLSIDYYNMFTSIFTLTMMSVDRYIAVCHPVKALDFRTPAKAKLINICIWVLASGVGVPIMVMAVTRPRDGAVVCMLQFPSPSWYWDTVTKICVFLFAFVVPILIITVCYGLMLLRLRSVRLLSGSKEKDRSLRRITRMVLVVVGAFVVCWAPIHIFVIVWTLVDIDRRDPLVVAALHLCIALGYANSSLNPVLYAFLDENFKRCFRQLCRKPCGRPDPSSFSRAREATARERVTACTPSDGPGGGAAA

IC50 (Cytochrome P450 3A4): 80 nM
SMILES: O=c1c(-c2c(O)cc(O)c3c(=O)cc(-c4ccc(O)cc4)oc23)c(-c2ccc(O)cc2)oc2cc(O)cc(O)c12

Ki [1]: 36.5 nM
SMILES: O=c1cc(-c2ccc(O)c(-c3c(O)cc(O)c4c(=O)cc(-c5ccc(O)cc5)oc34)c2)oc2cc(O)cc(O)c12 [AMENTOFLAVONE]

SMILES: C[C@@H]1O[C@@H](O[C@H]2C(=O)c3c(O)cc(O)cc3O[C@@H]2c2ccc(O)c(O)c2)[C@H](O)[C@H](O)[C@H]1O [ASTILBIN]
Time (Rattus norvegicus [2]): 148.6 s | Time (Rattus norvegicus [3]): 163.7 s

SMILES: Cc1cc(O)c2c(=O)c3c(O)cc(O)c4c5c(O)cc(O)c6c(=O)c7c(O)cc(C)c8c1c2c(c34)c(c78)c65 [HYPERICIN]
IC50 (Cytochrome P450 3A4): 8700 nM | Activity (Rattus norvegicus [4]): 16% | Ki (D(3) dopamine receptor): 34.5 nM | Papp B→A [5]: 12 ×10⁻⁶ cm/s | Time (Rattus norvegicus [6]): 154.7 s | concentration at 4.5 h [7]: 6 ng/mL | IC50 [8]: 300 nM | Papp A→B [9]: 0.25 ×10⁻⁶ cm/s | Time (Rattus norvegicus [10]): 110.2 s | IC50 [11]: 300 nM | Activity (Rattus norvegicus [12]): 11% | Time (Rattus norvegicus [13]): 147.8 s

SMILES: O=c1c(O[C@@H]2O[C@H](CO)[C@H](O)[C@H](O)[C@H]2O)c(-c2ccc(O)c(O)c2)oc2cc(O)cc(O)c12 [HYPEROSIDE]
Time (Rattus norvegicus [14]): 158.8 s | Time (Rattus norvegicus [15]): 149.2 s | Time (Rattus norvegicus [16]): 101.2 s | Time (Rattus norvegicus [17]): 133.7 s | Time (Rattus norvegicus [18]): 109.5 s

SMILES: CN(C)CCCN1c2ccccc2CCc2ccccc21 [IMIPRAMINE]
Time (Rattus norvegicus [19]): 86.1 s | Time (Rattus norvegicus [20]): 95.4 s | Time (Rattus norvegicus [21]): 77.5 s | Time (Rattus norvegicus [22]): 97.1 s

SMILES: O=c1c(O[C@@H]2O[C@H](CO)[C@@H](O)[C@H](O)[C@H]2O)c(-c2ccc(O)c(O)c2)oc2cc(O)cc(O)c12 [ISOQUERCETIN]
Time (Rattus norvegicus [2]): 100.4 s

Ki [23]: 4060 nM
SMILES: O=C(O)[C@H]1O[C@@H](Oc2c(-c3ccc(O)c(O)c3)oc3cc(O)cc(O)c3c2=O)[C@H](O)[C@@H](O)[C@@H]1O [MIQUELIANIN]

SMILES: O=c1c(O)c(-c2ccc(O)c(O)c2)oc2cc(O)cc(O)c12 [QUERCETIN]
Ki (D(4) dopamine receptor): 7850 nM

SMILES: C[C@@H]1O[C@@H](Oc2c(-c3ccc(O)c(O)c3)oc3cc(O)cc(O)c3c2=O)[C@H](O)[C@H](O)[C@H]1O [QUERCITRIN]
Time (Rattus norvegicus [2]): 149.9 s | Time (Rattus norvegicus [3]): 162.3 s
